Sampled rows, rich in hits. Any-hit rate of the full collection: about 5.1%.
STAT1 blocker: STAT1 signaling inhibitors, primary screen, cell-based, HTS, luciferase reporter; NIH 3T3 STAT1-luciferase reporter, IFN-gamma, luminescence; inhibition, % at 5.5 µM; 0.35% of 200,000 active; AID 920, 2007;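 active = inhibition above a set limit, the mean inhibition across all tested compounds plus 3 SD, cut at about 34% in these data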
APP 5'UTR act: activators of APP 5'UTR luciferase reporter, primary screen, SH-SY5Y cells; SH-SY5Y APP 5'UTR luciferase reporter, luminescence; zero percent = DMSO vehicle wells; activation, % at 2 µM; 1% of 190,000 active;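 active = activation above a set limit, based on mean plus 3 SD of controls, cut at about 140% in these data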
STAT3 blocker: IL-6 driven STAT3 reporter inhibitors, primary screen, U3A cells, luciferase, luminescence, MLSCN library; 0.89% of 190,000 active; IL-6 STAT3-luciferase reporter; host cell line lacks STAT1; AID 862, 2007; inhibition, % at 5.5 µM;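 active = inhibition above the mean inhibition across all screened compounds plus 3 SD, cut at about 44% in these data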
STAT1 act: STAT1 signaling activators, primary screen, cell-based, HTS, luciferase reporter. activation (% of control), % at 5.5 µM. 2.6% of 200,000 active. NIH 3T3 STAT1-luciferase reporter, IFN-gamma, luminescence; 100% = IFN-gamma alone, no compound;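 active = activation above the screen-wide mean activation plus 3 SD, cut at about 130% in these data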
NF-kB expr up: activators of NF-kB expression in neurons, primary screen, cell-based, HTS; human neuronal cells, NF-kB reporter expression; stronger effect = higher value; fold change at 12.5 µM; 1.6% of 190,000 active; in the data active = fold change above about 3.3
STAT3 activator: IL-6 driven STAT3 reporter potentiators, primary screen, U3A cells, luciferase, luminescence, MLSCN library; IL-6 STAT3-luciferase reporter; 100% = signal with IL-6 EC80 alone; activation (% of control), % at 5.6 µM; 0.91% of 190,000 active; AID 871, 2007;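 active = activation above the screen-wide mean of compound activation plus 3 SD, cut at about 130% in these data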
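Material: human U3A cells carrying STAT3-luciferase construct. Measured by: reporter luminescence signal. Timing: compound 1 h, then IL-6 6 h at 37 °C.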
A number is an active result; . = inactive; / = no result shown.

SMILES	STAT1 blocker	APP 5'UTR act	STAT3 blocker	STAT1 act	NF-kB expr up	STAT3 activator
c1ccn2cc(-c3ccc4c(c3)OCCO4)nc2c1	59.6	.	89.9	.	.	.
CC(C)Oc1cccc(C(=O)NC2=NCCS2)c1	.	.	.	132	.	.
Cc1ccc(C)c(NC(=S)c2ccccn2)c1	.	.	.	.	14.7	.
O=C(NC1CCCCCC1)C(=S)NCCc1ccccc1	.	.	.	.	.	.
CCOC(=O)N1CCN(C(=S)NC(=O)c2ccc(Br)cc2)CC1	.	.	.	.	.	.
N/C(=N\OC(=O)COc1ccc2ccccc2c1Br)c1ccccn1	.	.	.	139	/	.
O=C(Nc1ccc(N2CCCC2)c(Cl)c1)c1ccco1	.	285.9	.	142.9	8.28	.
CC(/C=C/c1ccccc1F)=N\NC(=O)C(C)C	.	.	.	.	.	.
COC(=O)COc1ccc(S(=O)(=O)N2CCc3ccccc3C2)cc1C	.	.	.	.	.	.
Fc1ccc(OCc2nc(-c3cccs3)no2)cc1	.	.	.	140	.	.
Cc1cc(N2C(=O)CCC2=O)ccc1NC(=O)c1cccs1	.	.	.	.	.	.
COCCn1c(SCC(=O)c2c[nH]c3ccccc23)nnc1-c1ccncc1	.	.	.	.	.	136
O=C(NC(=S)NCc1nc2ccccc2[nH]1)c1ccc(F)cc1	.	.	.	.	.	.
O=C(CN1C(=O)c2cccc3cccc(c23)C1=O)N1CCN(Cc2ccc3c(c2)OCO3)CC1	.	.	.	.	.	.
Fc1ccc(C2c3[nH]c4ccccc4c3CCN2Cc2ccoc2)cc1 (configuration not stated)	.	.	.	.	.	.
CC(=O)NCCCC(=O)NN1C(=S)N(Cc2ccccc2)C(=O)C1CC(=O)Nc1cccc(C)c1 (configuration not stated)	.	.	.	.	.	.
CC(C)=CC(=O)Nc1ccc2c(c1)OCO2	.	.	.	.	4.53	.
Clc1ccc(/C=N/Nc2nc(Cl)nc3ccccc23)cc1	.	.	.	133	.	.
COc1cc(CNc2ccc(C)c(C)c2)cc(OC)c1OC	.	.	.	.	.	.
O=c1cc(-c2ccccc2F)oc2ccccc12	.	.	.	135	.	.
Cc1ccc([N+](=O)[O-])cc1N=Nc1c(-c2ccc([N+](=O)[O-])cc2)[nH]n(C(N)=S)c1=O	35	.	46	.	.	.
O=C(Nc1ccc(N2CCCCC2)cc1)C(Cl)c1ccccc1 (configuration not stated)	.	.	.	.	.	.
C(=N\Nc1ccccc1)/c1ccc(N2CCOCC2)cc1	.	.	.	.	.	.
COc1ccc(NC(=O)/C=C/c2ccc3c(c2)OCO3)cc1	.	.	.	130.9	.	.
C/C(=N\Nc1ccccn1)c1ccc(N2CCOCC2)cc1	.	.	.	141	.	.
SMILES	STAT1 blocker	APP 5'UTR act	STAT3 blocker	STAT1 act	NF-kB expr up	STAT3 activator
O=C(O)C(=O)/C(=C\c1ccc([N+](=O)[O-])cc1)c1ccc2ccccc2n1	.	.	.	149.8	.	.
CCc1nnnn1-c1ccc([N+](=O)[O-])cc1C	.	.	.	.	/	.
Cc1cccn2cc(-c3ccc(S(=O)(=O)N4CCCCC4)cc3)nc12	.	.	.	.	.	.
O=c1oc2ccccc2cc1-c1csc(NN=C2CCCCC2)n1	.	.	.	.	.	.
O=C(Oc1cccc(-n2cnnn2)c1)c1ccccc1Cl	.	.	.	.	.	.
O=C(O)C(=O)/C(=C\c1cccc2ccccc12)c1ccc2ccccc2n1	.	.	.	.	.	.
Cc1ccc(-n2nc(C)c3c2OC(N)=C(C#N)C3c2ccco2)cc1 (configuration not stated)	.	.	.	.	.	140
COc1ccc2c(c1)Cc1sc(NC(=O)c3cccnc3)nc1-2	.	.	.	.	.	.
O=S(=O)(NC1c2cccc3cccc(c23)C1Sc1ncccn1)c1ccccc1 (configuration not stated)	.	.	.	.	.	.
O=C(Nc1nc2cc3c(cc2s1)OCO3)C1=COCCO1	49	.	86	.	.	.
COc1ccc(N=C/C=C2/C=C(c3ccccc3)OC(C)(C)O2)cc1	.	.	.	.	.	.
C[C@H]1COC2=C1C(=O)C(=O)c1c2ccc2c1CCCC2(C)C	.	.	/	129	.	/
C=CCOC(=O)Nc1snnc1C	.	.	.	.	.	.
c1ccc(-c2cc3c(nn2)CCc2nonc2-3)cc1	.	.	.	.	.	.
N/C(=N\OC(=O)COc1cc(Cl)c(Cl)cc1Cl)c1ccncc1	.	.	.	131	.	.
COc1ccc(NC(=O)c2cc([N+](=O)[O-])ccc2O)cc1	94	.	105	.	/	.
O=C(/C=C/c1cccs1)Nc1ccc(Br)cn1	.	.	.	178	5.6	133
CC(C)(C)C(=O)Nc1ccc(N=Nc2ccccc2)cc1	67	.	88	.	.	.
Clc1ccccc1-c1nnc(-c2cccs2)o1	.	182	.	143	6	.
CCOc1ccc(C2C(C(=O)O)CCC(=O)N2C2CCCCC2)cc1 (configuration not stated)	.	.	.	.	.	.
CC(C)C(=O)Nc1cccc(-c2cn3ccsc3n2)c1	.	.	.	.	.	.
O=C(c1ccc(COc2ccccc2Br)o1)N1N=C(C(F)F)CC1(O)C(F)F (configuration not stated)	.	.	.	.	.	.
CCOC(=O)C1CCN(C(=O)CCc2c(C)nc3cc(-c4ccccc4)nn3c2C)CC1	.	.	.	.	.	.
CC1=NN(c2ccccc2)C(=O)C1N=Nc1ccccc1 (configuration not stated)	.	.	.	.	.	133
CCOc1ccc(-c2nc3ccccc3c(=O)o2)cc1	.	.	.	.	6.3	.
O=C(O)CCN1C(=O)/C(=C\c2ccncc2)SC1=S	.	.	.	.	.	.
O=C(O)C1CC=CCC1C(=O)NNc1ccccc1 (configuration not stated)	.	.	.	.	.	.
Cc1sc2c(c1C)C(=O)NC(c1cccc(O)c1)N2 (configuration not stated)	.	.	.	.	.	144
O=c1oc2ccccc2n1CSC1=NCCS1	.	.	.	.	4.15	.
